From PubChem BioAssay
TAAR1 agonist: human TAAR1 agonists, primary screen, Fluo-8 calcium fluorescence, CHO RD-HGA16 cells; Trace amine-associated receptor 1 (Homo sapiens), Q96RJ0; vehicle wells 0%, saturating PEA agonist 100%; activation, % at 3 µM; actives 0.99% (n = 360,000);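 active = activation above the mean activation of all test compounds in the run plus 3 SD, cut at about 38% in these data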
Target sequence (Q96RJ0 whole entry, looked up): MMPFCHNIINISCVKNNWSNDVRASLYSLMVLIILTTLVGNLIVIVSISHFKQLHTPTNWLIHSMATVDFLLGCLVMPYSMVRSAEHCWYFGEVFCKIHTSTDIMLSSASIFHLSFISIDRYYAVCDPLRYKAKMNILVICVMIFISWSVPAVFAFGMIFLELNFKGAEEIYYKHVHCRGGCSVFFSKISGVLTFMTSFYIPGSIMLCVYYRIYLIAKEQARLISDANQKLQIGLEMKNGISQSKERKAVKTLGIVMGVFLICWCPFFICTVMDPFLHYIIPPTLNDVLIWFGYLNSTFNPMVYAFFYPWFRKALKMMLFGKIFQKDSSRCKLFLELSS
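Benchmarks: low control DMSO, high control PEA (EC100); System: CHO RD-HGA16 cells carrying human TAAR1 plus Gα16; Detection: Fluo-8 fluorescence, 5 s baseline then 140 s kinetic read; Schedule: 17-24 h plating, Fluo-8 75 min 37 °C, 30 min RT; Read-out basis: % activation from peak over basal fluorescence ratio, DMSO-to-PEA scaled.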
OX1R antag-1: antagonists of human orexin 1 receptor (OX1R); Orexin/Hypocretin receptor type 1 (Homo sapiens), O43613; OX1R-expressing cells, FRET antagonist read-out; actives 1.8% (n = 330,000); inhibition, % at 6.6 µM; in the data active = inhibition mostly above about 38%, no sharp cut-off; inactive = mostly below about 40%
CHO parental Ca: ATP-evoked calcium signal inhibitors, parental CHO, primary screen, counter-screen for OX1R antagonist project, cell-based, fluorescence, Fluo-8 calcium dye. inhibition, % at 5.6 µM. parental CHO-K1, ATP-induced calcium, Fluo-8 fluorescence. actives 0.63% (n = 330,000);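 active = inhibition above that plate's mean sample inhibition plus 3 SD, cut at about 26% in these data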
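Test system: parental CHO cells; detection: calcium-sensitive Fluo-8 fluorescence; evaluation: percent inhibition of calcium signal; also added: ATP as calcium-mobilizing challenge; repeats: one well per compound; control set: ATP-challenged DMSO wells low, unchallenged DMSO wells high; compound: single nominal dose of 5.6 µM per compound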
GalR3 antagonist: GalR3 antagonists in HEK293 cells, primary screen, cell-based, fluorescence readout; inhibition, % at 3 µM; actives 0.44% (n = 360,000); Galanin receptor type 3 (Homo sapiens), O60755; HEK293 GalR3-CNG cAMP membrane potential fluorescence; galR3 body fused to GalR1 C-terminus;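 active = inhibition above the screen-wide average plus 3 SD, cut at about 13% in these data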;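 note: forskolin and galanin both at EC90 stimulate the cells; cAMP rise reported by CNG channel membrane potential dye signal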
Target sequence (O60755 1-299 limits assumed): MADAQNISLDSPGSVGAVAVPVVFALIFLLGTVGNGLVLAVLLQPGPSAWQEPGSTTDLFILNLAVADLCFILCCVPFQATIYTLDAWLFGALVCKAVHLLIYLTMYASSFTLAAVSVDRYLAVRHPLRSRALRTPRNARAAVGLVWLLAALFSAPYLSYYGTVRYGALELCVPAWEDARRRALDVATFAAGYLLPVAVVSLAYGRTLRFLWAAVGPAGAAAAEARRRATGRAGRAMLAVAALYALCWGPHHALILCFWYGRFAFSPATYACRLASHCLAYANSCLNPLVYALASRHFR
TAAR1 antag: human TAAR1 antagonists, primary screen, Fluo-8 calcium fluorescence, CHO RD-HGA16 cells; Trace amine-associated receptor 1 (Homo sapiens), Q96RJ0; antagonist; inhibition, % at 3 µM; actives 1.5% (n = 360,000);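 active = inhibition above a per-plate cutoff, the mean inhibition of test compounds on that plate plus 3 SD, cut at about 49% in these data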
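Test system – hTAAR1-expressing CHO RD-HGA16 cells, Gα16-coupled · Reagent – β-PEA at EC80 concentration, post-compound challenge · Compound dosing – 3 µM, single point · Timing – 140 s kinetic read after compound, 140 s after agonist · Detection – Fluo-8 intracellular calcium dye fluorescence, real-time kinetic reads · Control set – DMSO and EC80 PEA controls · Repeats – n of 1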
OX1R antag-2: OX1R (HCRTR1) antagonists, primary screen, fluorescence, CHO/OX1R cells, Fluo-8 calcium, orexin A; AID 434989, 2010; inhibition, % at 5 µM; actives 0.43% (n = 330,000); Fluo-8 calcium fluorescence;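 active = inhibition above its plate's threshold, mean inhibition of all tested compounds on the plate plus 3 SD, cut at about 37% in these data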
Large screens that a line does not name were inactive; ! = not active in a repeat. Most compounds without a hit are left out; they make up all but 4.3% or so of the library.

COc1ccc(C)cc1NC(=O)c1ccccc1NS(=O)(=O)c1cccc2cccnc12	OX1R antag-1 70
CC(C)(C)c1ccc(C(=O)Nc2ccccc2NC(=O)c2ccco2)cc1	TAAR1 antag 49.4
CCn1c(SCC(=O)Nc2nc3ccc(C)cc3s2)nc2c(c1=O)SC(C)C2 (stereo not drawn)	OX1R antag-1 81.1, CHO parental Ca 44.6, OX1R antag-2 59.4 (no result: TAAR1 agonist, GalR3 antagonist, TAAR1 antag)
COCC1CCN(C(=O)c2cc(COc3ccc4ncccc4c3)on2)CC1	CHO parental Ca 42
O=C(N/N=C/C=C/c1ccccc1[N+](=O)[O-])c1cccnc1	OX1R antag-1 46.9
CC1Oc2ccccc2C=C1/C=N/NC(=O)c1ccccc1O (stereo not drawn)	OX1R antag-1 75.2
O=[N+]([O-])c1cccc(-c2cnc3ccccc3n2)c1	none
O=C(N/N=C/C=C\c1cccc([N+](=O)[O-])c1)c1cccnc1	OX1R antag-1 35.5
COc1ccc(-c2cc(=O)c3ccccc3o2)cc1	OX1R antag-1 67
c1ccc(Nc2ccccc2Nc2ccccn2)nc1	OX1R antag-1 56.1, CHO parental Ca 49.0, OX1R antag-2 49.7
O=C(Cn1nc(-c2ccc3c(c2)OCCO3)ccc1=O)Nc1ccc(-n2cnnn2)cc1	CHO parental Ca 29.2
N=c1c(S(=O)(=O)c2ccccc2)cc2c(=O)n3ccccc3nc2n1CCCN1CCOCC1	OX1R antag-1 46
Cc1ccc(NC(=O)CN(C)S(=O)(=O)c2cccc3cccnc23)cc1F	none
Nc1c(SCCC(=O)O)ccc2c1C(=O)c1ccccc1C2=O	OX1R antag-1 43
CC(C)C(=O)N(c1cc2sc(=O)oc2c2ccccc12)S(=O)(=O)c1cccs1	CHO parental Ca 87.2, OX1R antag-2 67.7
COc1cccc(-c2sc3ccccc3c2-c2ccc(OCCN(C)C)cc2)c1	TAAR1 antag 51
COC(=O)[C@]12C[C@H](CC(=O)NCc3cccs3)C(=O)N(Cc3ccccc3)C1=C[C@H](C(C)C)O[C@@H]2C1CC1	none (no result: OX1R antag-1, CHO parental Ca, OX1R antag-2)
CCc1cccc(NC(=O)C2CCCN(S(=O)(=O)c3cccs3)C2)c1 (stereo not drawn)	OX1R antag-1 52.1
COc1ccc(CCNC(=O)Nc2ccc3c(c2)c(=O)n(C)n3CC=C(C)C)cc1OC	none (no result: OX1R antag-1, CHO parental Ca, OX1R antag-2)
OC(CNCCc1ccc(Cl)cc1)COc1ccc2ccccc2c1 (stereo not drawn)	TAAR1 agonist 42 (no result: OX1R antag-1, CHO parental Ca, OX1R antag-2)
CC(=O)c1c(C)[nH]c(C(=O)N(C)CC(=O)Nc2ccc(Cl)c(C(F)(F)F)c2)c1C	none
Cc1ccc(C)c(C(=O)CCC(=O)NNC(=O)c2cccs2)c1	none
Cc1ccc(C(=O)N2N=C(c3cccc(NS(C)(=O)=O)c3)CC2c2cccs2)cc1 (stereo not drawn)	TAAR1 antag 51
CCOc1cccc(-c2c(C(=O)N/N=C/c3ccc(C)s3)nnn2-c2nonc2N)c1	TAAR1 agonist 53.0
O=C(Nc1ccccc1)c1cc(C2CCCCN2S(=O)(=O)c2ccccc2)on1 (stereo not drawn)	none (no result: OX1R antag-1, CHO parental Ca, OX1R antag-2)
CCc1nc2c(OCc3cc(Cl)cc(Cl)c3)cccn2c1N(C=O)Cc1ccc(OC)cc1	none (no result: OX1R antag-1, CHO parental Ca, OX1R antag-2)
O=C(COC(=O)c1ccc(O)cc1)Nc1cc(C(F)(F)F)ccc1Cl	TAAR1 agonist 38
CC(C)c1ccc(C(C)NCCS(=O)(=O)c2ccc(Cl)cc2)cc1 (stereo not drawn)	none
O=C(/C=C/c1ccc([N+](=O)[O-])cc1)NCc1ccccn1	OX1R antag-1 75.0
O=C(Cc1ccccc1)NCCC1=CCCCC1	none
Clc1ccc(-n2nnnc2-c2cnc(-c3ccncc3)nc2-c2cccs2)cc1	none
OC[C@@H]1CN(Cc2cccc(C(F)(F)F)c2)C[C@H](n2cnc3c(NCc4ccncc4)ncnc32)O1	none (no result: OX1R antag-1, CHO parental Ca, OX1R antag-2)
CCOc1ccc(/C=C2\CCCc3c2nc2ccccc2c3C(=O)O)cc1OC	OX1R antag-1 82, CHO parental Ca 30 (no result: TAAR1 agonist, GalR3 antagonist, TAAR1 antag)
Cc1ccccc1OCCn1cc(C=O)c2ccccc21	none
COC(CNC(=O)CN1CCN(Cc2ccc(F)cc2Cl)C1=O)OC	none
O=c1cccc(-c2cccc3ccccc23)o1	none (no result: OX1R antag-1, CHO parental Ca, OX1R antag-2)
O=C(CN1CCOCC1)Nc1scc2c1c(=O)oc1ccccc12	TAAR1 antag 53.2
Cc1ccc(-n2c(SCC(=O)N3CC(=O)Nc4ccccc43)nc3ccccc3c2=O)cc1C	OX1R antag-1 72.3
O=C(Nc1ccccc1)Nc1ccc2snnc2c1	TAAR1 agonist 40.5, OX1R antag-1 85.7
CC(=O)c1ccc(NC(=S)NCCc2ccc(S(N)(=O)=O)cc2)cc1	none
Cc1onc(-c2ccccc2)c1NC(=O)Nc1c(-c2ccccc2)noc1C	OX1R antag-1 51
CN(C)S(=O)(=O)c1cc(NC(=O)c2cc(=O)c3ccccc3o2)ccc1Cl	TAAR1 agonist 43.8
CCOC(=O)c1c(NC(=O)c2ccco2)sc2c1CCCCC2	none
Clc1ccccc1OCCn1cnc2ccccc21	none
O=C(NCC1CCCO1)C1CCCN(S(=O)(=O)c2cccc3nsnc23)C1 (stereo not drawn)	OX1R antag-1 55.3
Cc1ccc2c(C)c(C(=O)NCCN3CCOC3=O)oc2c1C	none
CC(NC(=O)COC(=O)Cc1ccc(Cl)cc1)c1ccccc1 (stereo not drawn)	none
COc1ccc(NC(=O)C2CCCN2S(=O)(=O)c2cccc3cccnc23)c(OC)c1 (stereo not drawn)	none
CCOC(=O)Cc1csc(NC(=O)Cc2ccccc2[N+](=O)[O-])n1	none
COc1ccc(-c2c(=O)n(OCc3ccccn3)c3ccccc3[n+]2[O-])cc1OC	OX1R antag-1 55
Cc1c(NC(=O)C(C)Oc2cccc(F)c2)c(=O)n(-c2ccccc2)n1C (stereo not drawn)	none
O=S(=O)(c1ccccc1)N1CCC(n2cnc3ccccc32)CC1	none
CCOc1ccc(-c2c(=O)n(OCc3ccccn3)c3ccccc3[n+]2[O-])cc1	OX1R antag-1 62
Cc1ccc(S(=O)(=O)c2cc3c(=O)n4ccccc4nc3n(CCCN3CCOCC3)c2=N)cc1C	none
Cc1ccc(C)c(-n2sc3ccc(F)cc3c2=O)c1	TAAR1 agonist 45, CHO parental Ca 45, TAAR1 antag 51
